For test [1], the target named is Voltage-dependent L-type calcium channel subunit alpha-1D (Rattus norvegicus) (UniProt P27732). In words: Antagonist activity at rat Cav1.3 expressed in HEK293 cells assessed as inhibition of voltage pulse-induced calcium current at 200 nM by FLIPR calcium 4 assay. It is filed as functional, cell-based. The conditions noted are these: in the assay text read “by whole-cell patch-clamp recording” for “by FLIPR calcium 4 assay”. The essentials: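 Whole-cell patch clamp on tsA201 cells transiently cotransfected with rabbit Cav1.2 α1C or rat Cav1.3 α1D, Cavβ3 and Cavα2δ-1 (1:1:1) plus GFP. GFP cells were recorded after replating at 48 h. Bath (mM): 110 NaCl, 1 MgCl2, 10 BaCl2, 10 HEPES, 10 glucose, 20 CsCl, pH 7.4. Compound was diluted from DMSO stock and perfused. Pulses ran from -60 mV to +10 or 0 mV with tetrodotoxin at about 22 °C. Read-out was percent current inhibition.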

Test [2] can be described thus: Selectivity ratio of antagonist activity at rat Cav1.3 to antagonist activity at rabbit Cav1.2 at 200 nM. Format: functional. A digest of the protocol:
(§1)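 Percent inhibition of Cav1.3 current was divided by that of Cav1.2 at the same concentration. Currents were from whole-cell patch clamp in transiently transfected tsA201 cells: Ba2+ bath, pH 7.4, steps from -60 mV, about 22 °C.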

In test [3] the target is T1, Voltage-dependent L-type calcium channel subunit alpha-1C (Oryctolagus cuniculus, UniProt P15381). The test is described as follows: Antagonist activity at rabbit Cav1.2 expressed in tsA201 cells assessed as inhibition of voltage pulse-induced calcium current at 200 nM by whole-cell patch-clamp recording. (In general: In patch-clamp work, channel activity is measured electrically.)

For test [4], the target named is Voltage-dependent L-type calcium channel subunit alpha-1D (Rattus norvegicus) (UniProt P27732). In words: Antagonist activity at rat Cav1.3 expressed in HEK293 cells assessed as inhibition of voltage pulse-induced calcium current at 100 nM by whole-cell patch-clamp recording.
Test [5] addresses T1, Voltage-dependent L-type calcium channel subunit alpha-1C. In words: Antagonist activity at rabbit Cav1.2 expressed in tsA201 cells assessed as inhibition of voltage pulse-induced calcium current at 100 nM by whole-cell patch-clamp recording.
The nature of test [6]: Selectivity ratio of antagonist activity at rat Cav1.3 to antagonist activity at rabbit Cav1.2 at 100 nM. It is filed as functional. A digest of the protocol:
as §1

In test [7] the target is T1, Voltage-dependent L-type calcium channel subunit alpha-1C. The test is described as follows: Antagonist activity at rabbit Cav1.2 expressed in HEK293 cells assessed as inhibition of voltage pulse-induced calcium current by FLIPR calcium 4 assay. It is filed as functional, cell-based. A digest of the protocol: (§2)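 HEK293 lines stably expressing Cavβ3 and Cavα2δ-1 plus Cav1.2 α1C (rabbit) or Cav1.3 α1D (rat) were selected with zeocin/hygromycin. Calcium signals were read by FLIPR with Calcium 4 dye. IC50 came from 11-point dose-response curves. Signal percentage error (SD/mean) was 6.4% for Cav1.2 and 4.1% for Cav1.3 cells.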

The target in test [8] is Voltage-dependent L-type calcium channel subunit alpha-1D (Rattus norvegicus, UniProt P27732). In words: Antagonist activity at rat Cav1.3 expressed in HEK293 cells assessed as inhibition of voltage pulse-induced calcium current by FLIPR calcium 4 assay. It is filed as functional, cell-based. The essentials: as §2
Sequence of Voltage-dependent L-type calcium channel subunit alpha-1D (P27732 whole entry): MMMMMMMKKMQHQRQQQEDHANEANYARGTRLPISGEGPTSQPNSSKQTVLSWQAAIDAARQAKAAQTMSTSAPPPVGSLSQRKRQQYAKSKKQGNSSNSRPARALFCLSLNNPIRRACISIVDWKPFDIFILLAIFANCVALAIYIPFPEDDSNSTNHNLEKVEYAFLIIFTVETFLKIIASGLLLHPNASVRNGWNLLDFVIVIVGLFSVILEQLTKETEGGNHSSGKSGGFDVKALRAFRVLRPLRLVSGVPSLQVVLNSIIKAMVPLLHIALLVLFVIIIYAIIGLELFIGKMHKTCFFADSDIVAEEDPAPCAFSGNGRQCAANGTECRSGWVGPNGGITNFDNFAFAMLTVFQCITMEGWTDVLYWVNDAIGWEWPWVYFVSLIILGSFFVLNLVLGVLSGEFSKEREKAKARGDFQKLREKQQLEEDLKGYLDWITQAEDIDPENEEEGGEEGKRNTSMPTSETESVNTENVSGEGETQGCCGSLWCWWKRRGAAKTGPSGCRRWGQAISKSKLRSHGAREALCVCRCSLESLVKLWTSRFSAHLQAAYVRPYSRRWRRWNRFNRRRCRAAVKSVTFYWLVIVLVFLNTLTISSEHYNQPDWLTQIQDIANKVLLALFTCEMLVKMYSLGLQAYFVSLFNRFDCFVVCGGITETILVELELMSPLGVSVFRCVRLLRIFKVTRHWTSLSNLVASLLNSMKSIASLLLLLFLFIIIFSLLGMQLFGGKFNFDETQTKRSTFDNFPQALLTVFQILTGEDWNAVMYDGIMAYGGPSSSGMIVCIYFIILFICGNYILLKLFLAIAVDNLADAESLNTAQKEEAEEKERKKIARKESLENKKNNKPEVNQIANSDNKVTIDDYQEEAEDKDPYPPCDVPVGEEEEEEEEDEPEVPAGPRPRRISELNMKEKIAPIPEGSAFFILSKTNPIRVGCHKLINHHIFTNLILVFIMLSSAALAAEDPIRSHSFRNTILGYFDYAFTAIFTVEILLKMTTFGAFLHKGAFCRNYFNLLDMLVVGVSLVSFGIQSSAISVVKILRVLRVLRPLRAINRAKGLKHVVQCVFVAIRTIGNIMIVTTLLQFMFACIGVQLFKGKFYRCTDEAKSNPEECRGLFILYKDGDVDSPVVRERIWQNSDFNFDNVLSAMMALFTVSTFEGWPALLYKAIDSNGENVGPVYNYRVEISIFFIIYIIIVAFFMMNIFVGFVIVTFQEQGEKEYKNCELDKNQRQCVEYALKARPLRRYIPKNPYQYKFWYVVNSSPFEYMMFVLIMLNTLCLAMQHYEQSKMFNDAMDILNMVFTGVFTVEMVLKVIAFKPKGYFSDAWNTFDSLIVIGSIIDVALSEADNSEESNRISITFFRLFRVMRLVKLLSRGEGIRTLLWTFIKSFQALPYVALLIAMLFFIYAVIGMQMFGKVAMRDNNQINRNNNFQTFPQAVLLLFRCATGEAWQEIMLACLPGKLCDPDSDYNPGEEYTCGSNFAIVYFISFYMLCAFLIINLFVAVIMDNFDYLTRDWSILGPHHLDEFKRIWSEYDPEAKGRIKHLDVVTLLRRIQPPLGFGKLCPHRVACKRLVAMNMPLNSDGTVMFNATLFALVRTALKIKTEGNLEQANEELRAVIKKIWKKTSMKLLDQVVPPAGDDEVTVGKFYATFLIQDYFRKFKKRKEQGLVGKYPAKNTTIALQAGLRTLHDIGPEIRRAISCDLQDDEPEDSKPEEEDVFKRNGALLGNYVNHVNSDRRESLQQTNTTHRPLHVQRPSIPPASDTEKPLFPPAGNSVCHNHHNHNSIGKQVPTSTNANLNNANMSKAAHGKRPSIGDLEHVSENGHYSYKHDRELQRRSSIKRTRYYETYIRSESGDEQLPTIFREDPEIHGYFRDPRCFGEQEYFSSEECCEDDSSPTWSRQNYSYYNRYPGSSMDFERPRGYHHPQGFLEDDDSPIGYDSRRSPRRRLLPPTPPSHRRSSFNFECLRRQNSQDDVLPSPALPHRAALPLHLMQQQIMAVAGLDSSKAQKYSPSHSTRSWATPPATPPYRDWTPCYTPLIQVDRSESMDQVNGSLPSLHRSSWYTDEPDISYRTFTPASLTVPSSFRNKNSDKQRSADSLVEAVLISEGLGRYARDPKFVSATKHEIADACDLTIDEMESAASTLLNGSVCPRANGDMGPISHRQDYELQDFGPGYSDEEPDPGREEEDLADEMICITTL

Sequence of Voltage-dependent L-type calcium channel subunit alpha-1D (Rattus norvegicus) (P27732 whole entry, the tested form may be a part): as the sequence (P27732 whole entry) above
T1 sequence (P15381 whole entry): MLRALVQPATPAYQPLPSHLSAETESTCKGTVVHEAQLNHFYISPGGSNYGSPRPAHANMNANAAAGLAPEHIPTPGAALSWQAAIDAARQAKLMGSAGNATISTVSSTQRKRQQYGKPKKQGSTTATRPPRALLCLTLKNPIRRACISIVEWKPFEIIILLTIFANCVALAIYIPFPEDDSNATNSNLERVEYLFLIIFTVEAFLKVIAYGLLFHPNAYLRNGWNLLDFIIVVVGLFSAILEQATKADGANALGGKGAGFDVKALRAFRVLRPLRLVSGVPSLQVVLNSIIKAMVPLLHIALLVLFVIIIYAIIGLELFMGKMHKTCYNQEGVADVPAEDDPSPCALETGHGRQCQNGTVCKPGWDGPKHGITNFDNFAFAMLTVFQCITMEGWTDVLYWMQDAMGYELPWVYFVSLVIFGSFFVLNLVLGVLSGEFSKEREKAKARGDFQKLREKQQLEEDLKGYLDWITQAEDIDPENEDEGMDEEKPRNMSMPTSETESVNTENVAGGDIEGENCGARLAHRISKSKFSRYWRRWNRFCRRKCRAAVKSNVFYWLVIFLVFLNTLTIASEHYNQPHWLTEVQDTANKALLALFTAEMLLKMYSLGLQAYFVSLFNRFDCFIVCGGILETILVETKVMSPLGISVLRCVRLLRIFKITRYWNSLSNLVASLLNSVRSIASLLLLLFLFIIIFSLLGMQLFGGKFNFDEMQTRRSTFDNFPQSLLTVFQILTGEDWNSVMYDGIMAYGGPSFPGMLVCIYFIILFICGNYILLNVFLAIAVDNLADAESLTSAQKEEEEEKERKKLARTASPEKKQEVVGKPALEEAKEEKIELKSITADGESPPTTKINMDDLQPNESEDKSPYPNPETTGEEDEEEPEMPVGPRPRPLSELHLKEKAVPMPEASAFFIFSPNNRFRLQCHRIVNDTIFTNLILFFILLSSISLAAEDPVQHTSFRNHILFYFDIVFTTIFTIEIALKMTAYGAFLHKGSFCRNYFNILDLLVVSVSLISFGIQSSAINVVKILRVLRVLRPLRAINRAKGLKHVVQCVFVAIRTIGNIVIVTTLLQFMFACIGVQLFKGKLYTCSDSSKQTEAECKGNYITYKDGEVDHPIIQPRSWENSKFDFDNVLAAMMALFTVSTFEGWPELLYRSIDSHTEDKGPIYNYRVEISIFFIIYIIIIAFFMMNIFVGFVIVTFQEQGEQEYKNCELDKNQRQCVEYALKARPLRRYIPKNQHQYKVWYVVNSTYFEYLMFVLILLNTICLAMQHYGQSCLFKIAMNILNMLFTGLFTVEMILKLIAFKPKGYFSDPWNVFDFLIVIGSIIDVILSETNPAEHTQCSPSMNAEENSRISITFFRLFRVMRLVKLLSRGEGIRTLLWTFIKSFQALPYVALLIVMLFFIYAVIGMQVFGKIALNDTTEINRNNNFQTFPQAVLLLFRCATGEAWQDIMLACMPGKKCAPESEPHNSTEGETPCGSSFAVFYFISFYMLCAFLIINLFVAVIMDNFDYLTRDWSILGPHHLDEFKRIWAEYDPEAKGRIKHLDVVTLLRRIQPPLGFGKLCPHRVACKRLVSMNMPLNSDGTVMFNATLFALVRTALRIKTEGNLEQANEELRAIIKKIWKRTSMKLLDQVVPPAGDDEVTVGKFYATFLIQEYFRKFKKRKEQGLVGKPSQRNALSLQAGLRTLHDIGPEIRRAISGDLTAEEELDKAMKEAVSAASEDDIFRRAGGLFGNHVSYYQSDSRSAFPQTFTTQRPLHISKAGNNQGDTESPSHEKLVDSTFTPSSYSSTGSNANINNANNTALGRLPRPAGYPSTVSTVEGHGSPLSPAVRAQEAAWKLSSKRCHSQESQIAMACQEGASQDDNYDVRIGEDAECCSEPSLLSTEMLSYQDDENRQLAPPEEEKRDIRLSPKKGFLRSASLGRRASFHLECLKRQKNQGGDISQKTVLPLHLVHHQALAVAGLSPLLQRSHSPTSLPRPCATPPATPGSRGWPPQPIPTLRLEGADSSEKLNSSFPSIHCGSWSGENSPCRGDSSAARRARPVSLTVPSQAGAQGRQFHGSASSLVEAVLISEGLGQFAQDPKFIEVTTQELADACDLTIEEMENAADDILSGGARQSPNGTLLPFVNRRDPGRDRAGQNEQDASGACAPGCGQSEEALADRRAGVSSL

One may read the inhibition as the percentage by which the read-out fell short of the control. On to `CCOC(=O)C1=C(C)N=C(C)/C(=C(/O)OCC)C1c1cccs1` (stereo not given), for which, in test [1], the inhibition came out at 57%. For the same compound, the Selectivity ratio in test [2] stood at 0.87. Moreover, the inhibition at 0.2 µM in test [3] is 65%.
For `CCOC(=O)C1=C(C(F)(F)F)NC(C(F)(F)F)=C(C(=O)OCC)C1c1cccc(C(F)(F)F)c1` the same measures were 67%, 1.1 and 61%.
As for `CCOC(=O)C1=C(C)NC(C)=C(C(=O)OCC)C1c1ccsc1`, the inhibition in test [1] stood at 50%. Also, in test [2], the Selectivity ratio was 0.93. In test [3], the inhibition at 0.2 µM was 54%.
For `COC(=O)C1=C(C)NC(C)=C(C(=O)OC(C)(C)C)C1c1cccc([N+](=O)[O-])c1` (stereo not given) [MEBUDIPINE] the same measures were 85%, 0.93 and 91%.
For the compound `CCOC(=O)C1=C(C)NC(C)=C(C(=O)OCC)C1c1cccc(Br)c1`, the inhibition in test [4] is 80%. Also, the inhibition at 0.1 µM in test [5] came to 82%. Moreover, the Selectivity ratio in test [6] turned out to be 0.98.
As to `CCOC(=O)C1=C(C)NC(C)=C(C(=O)OCC)C1c1csc2ccccc12`, the inhibition in test [1] is 57%. The Selectivity ratio in test [2] turned out to be 0.7. The inhibition at 0.2 µM in test [3] stood at 80%.
As for `CC1=C(C(=O)OCC(C)C)C(c2cccc([N+](=O)[O-])c2)C(C(=O)OCC(C)C)=C(C)N1`, the inhibition in test [1] worked out at 59%. Moreover, in test [2], the Selectivity ratio was found to be 1.14. Also, in test [3], the inhibition at 0.2 µM turned out to be 52%.
Turning to `CCOC(=O)C1=C(CC)NC(CC)=C(C(=O)OCC)C1c1cccc([N+](=O)[O-])c1`, the inhibition in test [4] came to 37%. Further, the inhibition at 0.1 µM in test [5] was 52%. In test [6], the Selectivity ratio turned out to be 0.71.
Take `CCOC(=O)C1=C(C)NC(C)=C(C(=O)OCC)C1C1CCCCC1`: the inhibition in test [1] turned out to be 21%. In addition, in test [2], the Selectivity ratio was determined as 0.81. The inhibition at 0.2 µM in test [3] was determined as 26%.
On the same counts, the results for `CCOC(=O)C1=C(C(F)(F)F)NC(C(F)(F)F)=C(C(=O)OCC)C1c1cccc([N+](=O)[O-])c1` are 38%, 1.11 and 34%.
Turning to `CCOC(=O)C1=C(C)NC(C)=C(C(=O)OCC)C1c1cccc(F)c1`, in test [4], the inhibition stood at 48%. Besides, in test [5], the inhibition at 0.1 µM is 64%. In addition, the Selectivity ratio in test [6] amounted to 0.75.
For `CCOC(=O)C1=C(C)NC(C)=C(C(=O)OC)C1c1cccc([N+](=O)[O-])c1` (stereo not given) [NITRENDIPINE], the inhibition in test [4] was determined as 34%. Further, the inhibition at 0.1 µM in test [5] worked out at 62%. In addition, the Selectivity ratio in test [6] came out at 0.55.
Consider `CCOC(=O)C1=C(C)N=C(C)/C(=C(/O)OCC)C1c1ccncc1` (stereo not given), for which, in test [1], the inhibition is 15%. For the same compound, the Selectivity ratio in test [2] is 0.56. In test [3], the inhibition at 0.2 µM was determined as 27%.
Consider `CC1=C(C(=O)OC(C)C)C(c2cccc([N+](=O)[O-])c2)C(C(=O)OC(C)C)=C(C)N1`, for which the inhibition in test [1] worked out at 66%. In addition, the Selectivity ratio in test [2] amounted to 0.86. For the same compound, the inhibition at 0.2 µM in test [3] worked out at 77%.
Regarding `CCOC(=O)C1=C(C)NC(CC)=C(C(=O)OCC)C1c1cccc([N+](=O)[O-])c1` (stereo not given), the inhibition in test [1] amounted to 88%. Further, the Selectivity ratio in test [2] turned out to be 0.95. The inhibition at 0.2 µM in test [3] is 93%.
On the same counts, the results for `CCOC(=O)C1=C(C)NC(C)=C(C(=O)OCC)C1c1ccccc1-c1ccccc1` are 65%, 0.89 and 73%.
Regarding `COC(=O)C1=C(C)NC(C)=C(C(=O)OC(C)C)C1c1cccc([N+](=O)[O-])c1` (stereo not given), the inhibition in test [1] turned out to be 89%. Besides, the Selectivity ratio in test [2] is 0.93. In test [3], the inhibition at 0.2 µM worked out at 96%.
For `CCOC(=O)C1=C(C)NC(C)=C(C(=O)OCC)C1c1cc(C(F)(F)F)cc(C(F)(F)F)c1` the same measures were 38%, 1 and 38%.
With `CCOC(=O)C1=C(C)NC(C)=C(C(=O)OCC)C1c1cc(Br)cc(Br)c1`, in test [1], the inhibition stood at 72%. The Selectivity ratio in test [2] was 0.98. The inhibition at 0.2 µM in test [3] was found to be 74%.
Turning to `CCOC(=O)C1=C(C)NC(C)=C(C(=O)OCC)C1c1ccoc1`, the inhibition in test [1] stood at 32%. Also, the Selectivity ratio in test [2] is 0.57. Further, the inhibition at 0.2 µM in test [3] turned out to be 56%.
For `CCCC1C(C(=O)OCC)=C(C)NC(C)=C1C(=O)OCC` the same measures were 36%, 0.86 and 42%.
Regarding `CCOC(=O)C1=C(C)NC(C)=C(C(=O)OCC)C1c1ccccc1I`, in test [1], the inhibition turned out to be 95%. Besides, the Selectivity ratio in test [2] was 0.99. For the same compound, the inhibition at 0.2 µM in test [3] was found to be 96%.
Regarding `COC(=O)C1=C(C)NC(C)=C(C(=O)OCC(C)C)C1c1cccc([N+](=O)[O-])c1` (stereo not given), the inhibition in test [1] worked out at 90%. For the same compound, in test [2], the Selectivity ratio is 0.96. For the same compound, in test [3], the inhibition at 0.2 µM was 94%.
For `CCOC(=O)C1=C(C)NC(C)=C(C(=O)OCC)C1c1ccc2ccccc2c1` the same measures were 12%, 0.75 and 16%.
The IC50 is the point on the concentration scale where inhibition reaches its midpoint. For `COC(=O)C1=C(C)NC(C)=C(C(=O)OCCC#N)C1c1cccc([N+](=O)[O-])c1` (stereo not given), the results for the IC50 in test [7] and in test [8] were 26 nM and 78 nM, respectively.
Regarding `COC(=O)C1=C(C)NC(C)=C(C(=O)OCCCl)C1c1cccc([N+](=O)[O-])c1` (stereo not given), the IC50 was 26 nM in test [7] and 22 nM in test [8].
With `COC(=O)C1=C(C)NC(C)=C(C(=O)OCCOCc2ccccc2)C1c1cccc([N+](=O)[O-])c1` (stereo not given), the IC50 in test [7] stood at 9 nM; in test [8], 12 nM.
`CCOC(=O)C1=C(C)NC(C)=C(C(=O)OCC)C1c1cc([N+](=O)[O-])ccc1Cl`: in test [1], the inhibition was determined as 89%. Also, the Selectivity ratio in test [2] worked out at 0.92. Further, the inhibition at 0.2 µM in test [3] amounted to 97%.
Take `COCC1=C(C(=O)OC)C(c2cccc([N+](=O)[O-])c2)C(C(=O)OC)=C(C)N1` (stereo not given): the IC50 in test [7] came to 115 nM; in test [8] it was 350 nM.
With `COC(=O)C1=C(C)NC(C)=C(C(=O)OCCOc2ccccc2Cl)C1c1cccc([N+](=O)[O-])c1` (stereo not given), the IC50 in test [7] is 19 nM; in test [8], 46 nM.
Turning to `CCOC(=O)C1=C(C)NC(C)=C(C(=O)OCC)C1c1ccc(Cl)c([N+](=O)[O-])c1`, the inhibition in test [1] was 66%. Besides, the Selectivity ratio in test [2] was 0.77. Moreover, in test [3], the inhibition at 0.2 µM turned out to be 86%.
Consider `COC(=O)C1=C(C)NC(C)=C(C(=O)OCCC#N)[C@@H]1c1cccc([N+](=O)[O-])c1`, for which the IC50 in test [7] turned out to be 262 nM; in test [8], 399 nM.
In the case of `CCOC(=O)C1=C(C)NC(C)=C(C(=O)OCCC#N)[C@H]1c1cccc([N+](=O)[O-])c1`, the values for the IC50 in test [7] and in test [8] were 51 nM and 211 nM, respectively.
For the compound `CCCCCOC(=O)C1=C(C)NC(C)=C(C(=O)OCC)C1c1cccc([N+](=O)[O-])c1` (stereo not given), the values for the IC50 in test [7] and in test [8] were 49 nM and 130 nM, respectively.
On to `COC(=O)C1=C(C)NC(C)=C(C(=O)OCC23CC4CC(C)(CC(C)(C4)C2)C3)C1c1cccc([N+](=O)[O-])c1` (stereo not given), for which the IC50 in test [7] was determined as 685 nM; in test [8], 5070 nM.
Regarding `CCOC(=O)C1=C(C)NC(COC(=O)c2ccccc2)=C(C(=O)OCC)C1c1cccc([N+](=O)[O-])c1` (stereo not given), the IC50 in test [7] was determined as 210 nM; in test [8] it was 170 nM.
Turning to `CCCC1=C(C(=O)OCC)C(c2cccc([N+](=O)[O-])c2)C(C(=O)OCC)=C(C)N1` (stereo not given), the IC50 came to 18 nM in test [7] and 105 nM in test [8].
